Test results as given in ChEMBL document CHEMBL1132938, “Novel synthetic oleanane and ursane triterpenoids with various enone functionalities in ring A as inhibitors of nitric oxide production in mouse macrophages” (J Med Chem, 2000).

What was measured:
Format in all cases: functional
Mus musculus [1] = organism: Mus musculus; assay: 50 percent inhibitory concentration of compound to inhibit nitric oxide production induced by IFN-gamma in mouse macrophages
Method in brief: (§1)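 Peritoneal macrophages from female CD-1 mice (5-10 weeks old) were harvested 4 days after ip injection of 2 mL 4% thioglycollate. Cells were seeded at 2×10^5/well and incubated 48 h with 20 ng/mL recombinant mouse IFN-γ, with or without compound (DMSO, final ≤0.1%). Compounds were tested over 0.1 pM–1 μM (10-fold) or 0.01–40 μM (4-fold). Nitrite in the supernatant was measured by Griess reagent at 550 nm against a sodium nitrite standard, in triplicate. Values are the average of two experiments.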

Mus musculus [2] = organism: Mus musculus; assay: 50 percent inhibitory concentration of compound to inhibit nitric oxide production induced by IFN-gamma in mouse macrophages (Not active below 1 uM); method in brief: as §1
Mus musculus [3] = organism: Mus musculus; assay: 50 percent inhibitory concentration of compound to inhibit nitric oxide production induced by IFN-gamma in mouse macrophages (Toxic above 1 uM); method in brief: as §1
Mus musculus [4] = organism: Mus musculus; assay: (§2) Percent inhibition of nitric oxide production induced by IFN-uM concentration; parameters: concentration or dose not given beside the values
Mus musculus [5] = organism: Mus musculus; assay: 50 percent inhibitory concentration of compound to inhibit nitric oxide production induced by IFN-gamma in mouse macrophages (Not active below 10 uM); method in brief: as §1
Mus musculus [6] = organism: Mus musculus; assay: 50 percent inhibitory concentration of compound to inhibit nitric oxide production induced by IFN-gamma in mouse macrophages (Toxic above 10 uM); method in brief: as §1
Mus musculus [7] = organism: Mus musculus; assay: as §2
Mus musculus [8] = organism: Mus musculus; assay: 50 percent inhibitory concentration of compound to inhibit nitric oxide production induced by IFN-uM); method in brief: as §1

Compound	Inhibition (Mus musculus [4])	other results
C[C@@H]1CC[C@]2(C(=O)O)CC[C@]3(C)C(=CC[C@@H]4[C@@]5(C)C=C(C#N)C(=O)C(C)(C)[C@@H]5CC[C@]43C)C2[C@H]1C (stereo partly specified)	–	IC50 (Mus musculus [1]): 6.2 µM
CC1(C)CC[C@]2(C(=O)O)CC[C@]3(C)C(=CC[C@@H]4[C@@]5(C)C=C(C=O)C(=O)C(C)(C)[C@@H]5CC[C@]43C)C2C1 (stereo partly specified)	–	IC50 (Mus musculus [2]): Not active below 1 uM; IC50 (Mus musculus [3]): Not active below 1 uM
CC(=O)OCC12CCC(C)(C)CC1C1=CC[C@@H]3[C@@]4(C)CC[C@H](OC(C)=O)C(C)(C)[C@@H]4CC[C@@]3(C)[C@]1(C)CC2 (stereo partly specified)	4%	–
CC1(C)CCC2(CO)CC[C@]3(C)[C@@H](C2C1)[C@H](O)C[C@@H]1[C@@]2(C)CC[C@H](O)C(C)(C)[C@@H]2CC[C@]13C (stereo partly specified)	20%	–
COC(=O)[C@]12CCC(C)(C)CC1C1=CC[C@@H]3[C@@]4(C)C=CC(=O)C=C4CC[C@@]3(C)[C@]1(C)CC2 (stereo partly specified)	–	IC50 (Mus musculus [1]): > 40 µM
COC(=O)C12CCC(C)(C)CC1[C@H]1C(=O)C[C@@H]3[C@@]4(C)CC[C@H](O)C(C)(C)[C@@H]4CC[C@@]3(C)[C@]1(C)CC2 (stereo partly specified)	0%	–
C[C@@H]1CC[C@]2(C(=O)O)CC[C@]3(C)C(=CC[C@@H]4[C@@]5(C)C=CC(=O)C(C)(C)[C@@H]5CC[C@]43C)C2[C@H]1C (stereo partly specified)	41%	IC50 (Mus musculus [1]): 13 µM
CC1(C)CC[C@]2(C(=O)O)CC[C@]3(C)C(=CC[C@@H]4[C@@]5(C)C=CC(=O)C(C)(C)[C@@H]5CC[C@]43C)C2C1 (stereo partly specified)	85%	–
C=C(C)[C@@H]1CC[C@]2(C)[C@H](CC=C3C4CC(C)(C)CC[C@]4(C(=O)O)CC[C@]32C)[C@@]1(C)CCC#N (stereo partly specified)	33%	–
C=C(C)[C@@H]1CC[C@]2(C)[C@H](CC=C3C4[C@@H](C)[C@H](C)CC[C@]4(C(=O)O)CC[C@]32C)[C@@]1(C)CCC(=O)O (stereo partly specified)	10%	–
COC(=O)[C@]12CC[C@@H](C)[C@H](C)C1C1=CC[C@@H]3[C@@]4(C)C=C(C#N)C(=O)C(C)(C)[C@@H]4CC[C@@]3(C)[C@]1(C)CC2 (stereo partly specified)	–	IC50 (Mus musculus [1]): 5.1 µM
CC1(C)CC[C@]2(C(=O)O)CC[C@]3(C)C(=CC[C@@H]4[C@@]5(C)C=CC(=O)C=C5CC[C@]43C)C2C1 (stereo partly specified)	–	IC50 (Mus musculus [1]): 13 µM
COC(=O)C12CCC(C)(C)CC1[C@H]1[C@H](O)C[C@@H]3[C@@]4(C)CC[C@H](OC(C)=O)C(C)(C)[C@@H]4CC[C@@]3(C)[C@]1(C)CC2 (stereo partly specified)	0%	–
COC(=O)C12CCC(C)(C)CC1[C@]13O[C@H]1C[C@@H]1[C@@]4(C)CC[C@H](OC(C)=O)C(C)(C)[C@@H]4CC[C@@]1(C)[C@]3(C)CC2 (stereo partly specified)	0%	–
C[C@@H]1CCC2(C(=O)O)CC[C@]3(C)C(=CC[C@@H]4[C@@]5(C)CC[C@H](O)C(C)(C)[C@@H]5CC[C@]43C)C2[C@H]1C (stereo partly specified)	0%	IC50 (Mus musculus [5]): Not active below 10 uM; IC50 (Mus musculus [6]): Not active below 10 uM
COC(=O)C12CCC(C)(C)CC1C1=CC[C@@H]3[C@@]4(C)C=CC(=O)C(C)(C)[C@@H]4CC[C@@]3(C)[C@]1(C)CC2 (stereo partly specified)	19%	IC50 (Mus musculus [1]): 31 µM
COC(=O)C12CCC(C)(C)CC1C1=CC[C@@H]3[C@@]4(C)CC[C@@H](Cl)C(C)(C)[C@@H]4CC[C@@]3(C)[C@]1(C)CC2 (stereo partly specified)	2%	–
COC(=O)C12CC[C@@H](C)[C@H](C)C1C1=CC[C@@H]3[C@@]4(C)C=CC(=O)C(C)(C)[C@@H]4CC[C@@]3(C)[C@]1(C)CC2 (stereo partly specified)	0%	–
CC(=O)OC[C@]12CCC(C)(C)CC1C(=O)[C@](C)([C@]1(C)CC[C@H]3C(C)(C)[C@@H](OC(C)=O)CC[C@]3(C)[C@H]1CC=O)CC2 (stereo partly specified)	–	Inhibition (Mus musculus [7]): 52%
COC(=O)[C@]12CCC(C)(C)CC1C1=CC[C@@H]3[C@@]4(C)C=C(C=O)C(=O)C(C)(C)[C@@H]4CC[C@@]3(C)[C@]1(C)CC2 (stereo partly specified)	–	IC50 (Mus musculus [2]): Not active below 1 uM; IC50 (Mus musculus [8]): Not active below 1 uM
CC(=O)O[C@H]1CC[C@]2(C)[C@H]3CC=C4[C@@H]5CC(C)(C)CC[C@]5(C(=O)O)CC[C@@]4(C)[C@]3(C)CC[C@H]2C1(C)C [ACETYL OLEANOLIC ACID]	0%	–
C[C@]12CCC(=O)C=C1CC[C@@H]1[C@@H]2[C@@H](O)C[C@@]2(C)[C@H]1CC[C@]2(O)C(=O)CO [HYDROCORTISONE]	80%	–
COC(=O)[C@]12CCC(C)(C)C[C@H]1C1=CC[C@@H]3[C@@]4(C)CC[C@H](O)C(C)(C)[C@@H]4CC[C@@]3(C)[C@]1(C)CC2 [METHYL OLEANOLATE]	0%	–
CC1(C)CC[C@]2(C(=O)O)CC[C@]3(C)C(=CC[C@@H]4[C@@]5(C)CC[C@H](O)C(C)(C)[C@@H]5CC[C@]43C)[C@@H]2C1 [OLEANOLIC_ACID]	38%	–
CC1(C)CC[C@]2(C(=O)O)CC[C@]3(C)C(=CC[C@@H]4[C@@]5(C)CCC(=O)C(C)(C)[C@@H]5CC[C@]43C)[C@@H]2C1 [OLEANONIC ACID]	16%	–
